The sample as a whole holds a higher share of hits than the screen did.
UPR XBP1 act: adaptive UPR (XBP1) activation. CHO-XBP1 luciferase reporter, IRE1-XBP1 UPR activation, luminescence; percent of tunicamycin response, DMSO as zero. activation, % at 20 µM. hit rate 0.33% among 330,000;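 active means versus positive control, 20 µM dose yields 30% or more activation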;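 further: 100% = tunicamycin at 10 µg/mL and 0% = DMSO only wells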
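Material: IRE1-XBP1 luciferase reporter CHO line / Quantity: one thousand reporter cells per well / Buffer or medium: F12 with 10% serum / Compound: 20 µM single concentration, DMSO 1% / Times: 6 h treatment, 37 °C / Detection: Steady-Glo luciferase glow luminescence, 10 min after reagent addition / Benchmarks: tunicamycin high, DMSO low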
TLR9-MyD88 inh: inhibitors of human TLR9-MyD88 binding; inhibition, % at 4.98 µM; AID 504734; hit rate 0.21% among 340,000; Q9NR96+Q99836; CHO BLA complementation TLR9-MyD88, CCF4 FRET ratio;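 active means inhibition above the mean over all tested compounds plus 3 SD, cut at about 21% in these data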;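 further: 0% = DMSO only wells and 100% = clavulanate BLA inhibitor control wells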
TLR4-MyD88 BLA: blocks binding of human TLR4 to MyD88; hit rate 0.18% among 200,000; inhibition, % at 8.4 µM; HeLa CL3-4 TLR4/MyD88 BLA complementation, FRET ratio; O00206+Q99836; in the data active means inhibition above about 25%;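 further: 0% = vehicle and 100% = reference inhibitor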
CHOP inh: inhibitors of CHOP induction in ER stress response; AID 2732; inhibition, % at 10 µM; hit rate 3.8% among 220,000; CHO-K1 CHOP-promoter luciferase, tunicamycin-induced, 15-18 h;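 active means compounds that reduced the stress-induced luciferase reporter signal by more than about 70% of percent inhibition, limit read from the data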;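 further: 0% = tunicamycin plus vehicle and 100% = wells without tunicamycin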
CHOP UPR activ: activators of apoptotic arm of unfolded protein response (CHOP); AID 449763; CHO-CHOP luciferase reporter, UPR activation, luminescence; percent of tunicamycin response over DMSO baseline; activation, % at 10 µM; hit rate 0.34% among 330,000;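 active means at 10 µM dose, activation of 40% or more, normalized to positive control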;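 further: 100% = tunicamycin at 10 µg/mL and 0% = DMSO alone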
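assay system = CHO CHOP reporter cells | amount = 500 CHO-CHOP cells per well | buffer or medium = F12 with 10% FBS | incubation = 16-18 h cell attachment, then 6 h compound exposure, 37 °C | detection = luminescence read with Steady-Glo | read-out = percent activation relative to tunicamycin control | controls = tunicamycin high control, DMSO low control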
NOD2-RIPK2 inh: inhibitors of human NOD2-RIPK2 interaction; inhibition, % at 4.98 µM; CHO BLA complementation NOD2-RIPK2, CCF4 ratio; hit rate 0.38% among 360,000; AID 624267; O43353; in the data active means inhibition above about 21%;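 further: 0% = vehicle only and 100% = reference blocker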
NOD2-RIPK2 conf: confirmation of human NOD2-RIPK2 interaction inhibitors; shares compounds with NOD2-RIPK2 inh; CHO cells, NOD2-RIPK2 BLA complementation, CCF4 FRET; inhibition, % at 4.98 µM; hit rate 70% among 1,200;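 active means mean inhibition across replicates above a set limit taken from the earlier primary screen, cut at about 21% in these data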;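 further: 0% = DMSO-only wells and the high end = clavulanate BLA-blocked wells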
BLA counter: counter-screen for NOD2-RIPK2 interaction inhibitors: BLA reporter. CHO BLA reporter, CCF4 FRET ratio, counterscreen. hit rate 57% among 1,200. AID 624371. inhibition, % at 4.98 µM. shares compounds with NOD2-RIPK2 inh;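 active means mean inhibition above the low-control mean inhibition plus three low-control SD, cut at about 11% in these data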;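 further: 0% = DMSO only wells and 100% = clavulanate high control wells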
Active calls of the source: *; . = no result given; + = active, no number; ! = not active in a repeat.

SMILES	UPR XBP1 act	TLR9-MyD88 inh	TLR4-MyD88 BLA	CHOP inh	CHOP UPR activ	NOD2-RIPK2 inh	NOD2-RIPK2 conf	BLA counter
CCC1SC(C)C/C(=N/NC(N)=O)C1C (configuration not stated)	1	-13	.	1	2	3	.	.
C=CCNc1nc2cc(-c3cccc(NC(C)=O)c3)sc2c(=O)n1C	.	.	.	.	.	1	.	.
COc1ccc(NC(=O)C(C2CC2)n2c(=O)c(-c3cc4ccccc4[nH]3)nc3ccccc32)cc1 (configuration not stated)	.	.	.	.	.	46*	40*	67*
O=C(NCc1ccc2c(c1)OCO2)c1nc(S(=O)(=O)Cc2ccccc2)ncc1Cl	-6	0	.	.	11	36*	29*	6
CCCCNc1c(-c2ccc(-c3cccc(Cl)c3)cc2)nc2ccccn12	4	12	.	.	10	22*!	16	16*
O=C(O)c1cccc(-c2ccc(/C=N/Nc3ccc([N+](=O)[O-])cc3)o2)c1	1	19	.	-10	1	28*	30*	32*
COc1ccc(S(=O)(=O)N2CCOCC2)cc1NC(=O)CN1C(=O)NC2(CCC(C)CC2)C1=O (configuration not stated)	.	-3	.	.	.	-9	.	.
COc1ccccc1N1C(=O)C2C(C(=O)c3ccccc3)=NN(c3ccc(Br)cc3)C2C1=O (configuration not stated)	1	.	.	-4	1	25*	81*	83*
COc1ccc(NC(=O)Cn2c(=O)oc3cc(S(=O)(=O)N4CCCC4)ccc32)cc1	-3	-7	.	.	1	-8	.	.
CCCCCNc1ncnc2c(C)[nH]nc12	.	.	.	.	.	-16	.	.
COc1ccc(CC2C(=O)NC(C)C(=O)N(C)C3Cc4ccc(cc4)Oc4cc(ccc4O)CC(C(=O)NC(C)C(=O)NC(C)C(=O)N2C)N(C)C3=O)cc1 (configuration not stated)	.	-2	.	.	.	22*	26*	-2
O=C(NCc1ccccc1)C(c1cccc2ccccc12)n1c(=O)c(-c2cc3ccccc3[nH]2)nc2ccccc21 (configuration not stated)	.	.	.	.	.	43*	41*	66*
COCC(=O)Nc1nc2n(n1)C(c1ccccc1)CC(c1ccc(OC)cc1)N2 (configuration not stated)	1	13	-2	9	-1	28*	26*	26*
Cc1cc([N+](=O)[O-])ccc1-c1ccc(/C=N/NC(=O)c2ccc(Br)o2)o1	15	1	.	.	1	40*	32*	48*
CCc1cc2c(=O)nc3n(c2s1)Cc1ccccc1/C3=C(/O)c1ccccc1Cl	5	16	0	0	14	31*	-1	-5
CCCCCNC(=O)C(C1CC1)n1c(=O)c(-c2cc3ccccc3[nH]2)nc2ccccc21 (configuration not stated)	.	.	.	.	.	45*	37*	64*
Cn1cnc2ncnn2c1=S	.	6	.	.	.	-3	.	.
Cn1cc(/C=N/n2cnc3sc4c(c3c2=O)CCCC4)c2ccccc21	3	-5	-2	0	0	-12	.	.
COC(=O)c1ccc(COC(=O)C(NC(=O)Cc2ccccc2)C(C)C)cc1 (configuration not stated)	1	-3	.	.	1	-8	.	.
COc1cccc(-c2cnc(C(O)c3ccc(Cl)c(Cl)c3)[nH]2)c1 (configuration not stated)	.	.	.	.	.	2	.	.
Cc1cccc(C)c1NC(=O)C(c1ccccc1F)n1c(=O)c(-c2cc3ccccc3[nH]2)nc2ccccc21 (configuration not stated)	.	.	.	.	.	50*	46*	68*
Cc1cc(N(CC(=O)NC(C)C)S(C)(=O)=O)ccc1Br	2	-13	2	19	0	24*	-7	-3
CCOC(=O)c1c(N2C(=O)C3C4C=CC(O4)C3C2=O)sc2c1CCCC2 (configuration not stated)	-3	-2	2	-7	-1	22*	4	0
COc1ccccc1C(=O)NCCC(=O)NCC(C)(C)N1CCOCC1	-3	2	.	.	-1	-4	.	.
CCOC(=O)[C@]12Cc3c(cc(OC)c(OC)c3OC)[C@H]1N(C1CCCCC1)C(=O)c1cc(OC)ccc12	.	.	.	.	.	30*	28*	-4
SMILES	UPR XBP1 act	TLR9-MyD88 inh	TLR4-MyD88 BLA	CHOP inh	CHOP UPR activ	NOD2-RIPK2 inh	NOD2-RIPK2 conf	BLA counter
CCOc1ccc(CNC(=O)C2CCN(c3nnc(C)c4c(C)n(-c5ccc(C)cc5)nc34)CC2)cc1	5	7	.	.	4	36*	48*	19*
CCOC(=O)C1=C(C)N(C)C(C)=C(C(=O)OCC)C1c1ccccc1	3	-25	0	40	5	53*	-8	-2
COc1ccc(NC(=O)CSc2nc3cccnc3n2C)cc1	-1	-4	-14	8	0	32*	11	-4
O=C(Cn1sc2ccccc2c1=O)Nc1ccc(Cl)cc1	.	5	.	.	.	21*	42*	7
Cc1ccc(NC(=O)Cn2sc3nc(C)cc(C)c3c2=O)c(Cl)c1	-4	9	.	-4	2	21*	10	1
CCOC(=O)c1ccc(NC(=O)Nc2ccon2)cc1	22	11	.	-6	4	22*	21*	-2
Cc1ccc(C2CC(c3ccc(Cl)cc3)=NNC2=O)cc1 (configuration not stated)	0	-1	2	56	-2	-1	.	.
CC1(C(=O)Nc2cccc(Oc3ccccc3)c2)CCN1Cc1cc2ccccc2o1 (configuration not stated)	.	.	.	.	.	-6	.	.
N#CCCn1cc(/C=N/O)c(-c2ccc(-c3ccccc3)cc2)n1	16	0	7	.	2	-3	.	.
Cc1ccc(NC(=O)Nc2cnccn2)cc1Cl	3	0	9	9	0	-8	.	.
O=C(C(=Cc1ccc(F)cc1)C(=O)c1ccccc1)c1ccccc1	.	.	.	.	.	29*	13	-3
Nc1cccc(C(=O)c2ccccc2C(=O)O)c1	.	-13	.	.	.	4	.	.
CC(=O)Nc1cccc(S(C)(=O)=O)c1	0	-10	11	6	4	21*	-2	-4
Clc1ccc(CN2CCCCCC2)cc1	-5	8	.	.	1	1	.	.
